Source: PubChem
TRPC4 potent: TRPC4 (mouse) allosteric potentiation. HEK293 TRPC4beta/mu-opioid, DAMGO EC20, Fluo-4 Ca2+ flux; stronger effect = higher value. B-score at 10 µM. hit rate 0.42% among 310,000. AID 2227;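 active means B-score of calcium response area above 5 SD of library B-scores, with initial fluorescence ratio within 5 SD of library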;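 further: B-score of integrated fluorescence ratio over time as area under calcium response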
TRPC4 act: opens the mouse TRPC4 cation channel; HEK293 TRPC4beta/mu-opioid, Fluo4 calcium fluorescence; stronger effect = higher value; B-score at 10 µM; hit rate 0.49% among 310,000; AID 2237;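 active means B-score above 5 SD of library B-scores, and initial fluorescence ratio not above library mean plus 5 SD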;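 further: positive B-score marks a calcium rise read as TRPC4 activation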
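Assay system: HEK293 stable line with TRPC4beta plus mu-opioid receptor. Times: dye 45 min RT, read 110 s. Measured by: kinetic Fluo4 calcium fluorescence. Measure: B score of integrated ratio. Controls: assay buffer as low control, maximal DAMGO as high control.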
TRPC6 inh: blocks the mouse TRPC6 cation channel | Q61143 | HEK293-TRPC6, membrane potential dye, ACh-evoked depolarization; stronger effect = lower value | B-score at 10 µM | hit rate 1.1% among 310,000 | AID 2553;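 active means B-score under library mean minus 3 SD, initial fluorescence not abnormally high, positive integrated signal ratio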;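 further: B-score derived from integrated fluorescence ratio over the kinetic read; more negative B-score means stronger inhibition of depolarization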
Target sequence (Q61143 whole entry, looked up): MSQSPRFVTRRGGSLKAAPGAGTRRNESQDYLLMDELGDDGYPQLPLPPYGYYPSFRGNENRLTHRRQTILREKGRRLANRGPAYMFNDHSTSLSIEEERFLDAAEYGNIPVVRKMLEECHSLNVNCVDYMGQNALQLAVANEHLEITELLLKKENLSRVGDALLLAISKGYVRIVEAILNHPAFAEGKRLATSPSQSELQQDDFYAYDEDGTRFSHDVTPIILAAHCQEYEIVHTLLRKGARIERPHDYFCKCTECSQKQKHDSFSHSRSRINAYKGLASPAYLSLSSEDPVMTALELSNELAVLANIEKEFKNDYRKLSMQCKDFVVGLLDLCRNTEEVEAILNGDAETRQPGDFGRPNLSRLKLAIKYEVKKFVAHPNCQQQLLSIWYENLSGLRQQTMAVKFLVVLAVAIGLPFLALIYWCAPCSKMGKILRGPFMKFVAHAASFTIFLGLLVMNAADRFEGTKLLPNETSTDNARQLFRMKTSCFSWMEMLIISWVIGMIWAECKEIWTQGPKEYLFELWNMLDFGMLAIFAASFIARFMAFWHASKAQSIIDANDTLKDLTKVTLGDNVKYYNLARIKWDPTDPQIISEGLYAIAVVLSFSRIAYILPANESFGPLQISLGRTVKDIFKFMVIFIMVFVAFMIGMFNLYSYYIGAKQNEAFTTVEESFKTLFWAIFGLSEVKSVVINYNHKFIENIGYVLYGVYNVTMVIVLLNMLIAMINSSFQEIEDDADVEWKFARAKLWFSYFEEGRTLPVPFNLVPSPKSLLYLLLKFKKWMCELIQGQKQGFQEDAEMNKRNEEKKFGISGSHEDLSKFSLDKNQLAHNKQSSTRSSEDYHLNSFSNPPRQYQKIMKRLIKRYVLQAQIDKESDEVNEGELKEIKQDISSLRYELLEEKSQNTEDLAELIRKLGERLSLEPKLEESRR
TRPC6 act: activators of mouse TRPC6 channel. Q61143. HEK293-TRPC6 membrane potential dye fluorescence; stronger effect = higher value. B-score at 10 µM. hit rate 0.13% among 310,000. AID 2550;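 active means B-score of the integrated fluorescence ratio above library mean plus 3 SD, and starting fluorescence ratio within library mean plus 5 SD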;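 further: higher score means more depolarization so channel activation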
TRPC4 block: TRPC4 (mouse) channel inhibition. Q9QUQ5. HEK293 TRPC4beta/mu-opioid, DAMGO-evoked Fluo4 calcium flux; stronger effect = lower value. B-score at 10 µM. hit rate 0.39% among 300,000. AID 2247;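 active means B-score over 3 SD under the library average, no early fluorescence shift, positive overall ratio signal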
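Assay system: HEK293 cells with stable TRPC4beta plus mu-opioid receptor expression; Probe or stimulus: DAMGO in two steps, submaximal then maximal; Dosing: single-point compound dosing; Measured by: Fluo4 calcium-dye fluorescence, kinetic read; Read-out basis: B score from integrated Fluo4 fluorescence ratio.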
* marks the source's active call; other numbers are inactive results; i = inactive; . = no result shown. Hits are enriched below; roughly 2.3% of the tested compounds scored in any of these assays.

SMILES	TRPC4 potent	TRPC4 act	TRPC6 inh	TRPC6 act	TRPC4 block
CCOC(=O)C1(CCCc2ccccc2)CCN(Cc2cnn(C)c2)CC1	i	120*	i	i	i
CCOC(=O)N1CCN(CC(=O)Nc2sc(CC)cc2C(=O)c2ccc(OC)cc2)CC1	i	i	i	i	i
O=C(COC(=O)C1CC1)Nc1nc(-c2ccc(F)c(F)c2)cs1	i	i	i	i	-6*
COc1ccc(OC)c(Nc2c3c(nc4ccccc24)CCC3)c1	i	i	i	i	-5*
COc1cc(C2CC(c3cccs3)=NN2C(=O)CCl)ccc1OC(F)F (stereo not drawn)	i	i	i	i	i
COCCCn1c(SCC(=O)Nc2sc3c(c2C#N)CCCC3)nnc1-c1ccncc1	i	i	i	i	i
COc1cccc(CC2(CO)CCN(Cc3cnc(N4CCOCC4)s3)CC2)c1	i	i	i	i	i
N#Cc1ccc(N2CCCNCC2)nc1	i	44*	i	i	i
COc1ccc(-c2nn(-c3ccccc3C)cc2CNCc2cccnc2)cc1F	i	178*	i	i	i
Cc1cccc(OCCCCN2CCNCC2)c1	i	i	i	i	i
Cc1ccc(C)c(N2CCN(S(=O)(=O)c3ccc(-c4cc(C)no4)s3)CC2)c1	i	i	i	i	i
Clc1ccc(-c2csc3ncnc(NCCN4CCOCC4)c23)cc1	i	i	i	i	-5*
COc1ccc(NC(=O)CN(C)CC(=O)Nc2ccc3c(c2)CCC3)cc1	i	i	i	i	i
COc1ccc(CCNC(=O)C2CCN(C(=O)c3ccc(F)cc3)CC2)cc1	i	i	i	i	i
Cc1ccc(-n2c3nc(=O)[nH]c(=O)c-3cc3cc([N+](=O)[O-])ccc32)cc1C	10*	i	i	i	i
O=Cc1cc(N=Nc2ccccc2Cl)ccc1O	i	i	i	i	-7*
COc1ccc(S(=O)(=O)Nc2ncccc2C)c2ccccc12	11*	i	i	i	i
CCn1cc[n+](C)c1P(c1ccccc1)c1ccccc1	i	51*	i	i	-5*
O=C(C[n+]1ccccc1)c1ccc(-c2ccccc2)cc1	i	i	i	i	i
CCOC(=O)C1=NNC2C(=O)N(Cc3ccccc3)C(=O)C12 (stereo not drawn)	i	i	i	i	i
Cc1nnc2n(Cc3ccccc3)c(=O)c3c4c(sc3n12)COC(C(C)C)C4 (stereo not drawn)	11*	i	i	i	i
CCc1nc(SCC(=O)N2CCCc3ccccc32)c2oc3ccccc3c2n1	i	i	i	i	-5*
Cc1ccc2oc(C(=O)N(Cc3ccccc3)C3CCS(=O)(=O)C3)c(C)c2c1 (stereo not drawn)	i	43*	i	i	i
COC(=O)c1ccc(C)c(NC(=O)CN(c2ccccc2)S(=O)(=O)N(C)C)c1	i	i	i	i	i
CCC(=O)Nc1cc(C(=O)O)ccc1Sc1ccc(C)cc1	i	i	i	i	i
SMILES	TRPC4 potent	TRPC4 act	TRPC6 inh	TRPC6 act	TRPC4 block
O=C1CCC(C(=O)OCC(=O)N2N=C3/C(=C/c4ccccc4)CCCC3C2c2ccccc2)N1 (stereo not drawn)	i	i	i	i	i
COC(=O)CCCC(=O)N1CCCC(C(=O)c2ccc(OC)cc2C)C1 (stereo not drawn)	i	i	i	i	i
CC(=O)Nc1ccc(Nc2nc(C)nc3c2oc2ccccc23)cc1	i	i	i	i	i
CCOC(=O)C(Cc1ccccc1)NC(=O)CCc1nnc2ccc(N3CCCC3)nn12 (stereo not drawn)	i	i	i	i	i
Cc1ccc(C)c(OCCCN2CCNCC2)c1	i	i	i	i	i
Cc1cc(S(=O)(=O)N2CCCC(C(=O)Nc3ccc(C(=O)O)cc3)C2)ccc1Cl (stereo not drawn)	i	i	i	i	i
Cc1cnc(NC(=O)C2CCC(C(C)(C)C)CC2)s1 (stereo not drawn)	i	i	i	i	i
Clc1ccccc1OCCCn1ccnc1	i	i	i	i	i
Cc1c(N=NC2=C(O)CC(C)(C)CC2=O)c(=O)n(-c2ccccc2)n1C	i	i	i	i	i
COc1ccc(C(=O)Nc2ccccc2C(=O)N/N=C/c2ccccn2)cc1OC	i	i	i	i	i
CCCCN(CCCC)/C(N)=N/c1nc(C)cc(C)n1	i	i	i	i	-7*
NC(=O)C(c1ccc(Cl)cc1Cl)c1ncc(C(F)(F)F)cc1Cl (stereo not drawn)	14*	i	i	i	i
CSc1cccc(NC(=O)N2CCN(C)CC2)c1	28*	i	i	i	i
CN(C(=O)C1CCC(=O)N(Cc2cccc(F)c2)C1)C1CCCCC1 (stereo not drawn)	i	i	i	i	i
CNC[C@H](CC1CCCCC1)NC[C@H](Cc1ccccc1)NCCC12CC3CC(CC(C3)C1)C2	i	152*	i	i	i
COc1cccc(/C=C(\C)C(=O)c2c(C)cc(C)[nH]c2=O)c1OC	i	i	i	i	i
O=C(Cn1ncn2c(cc3sccc32)c1=O)NC1CCCC1	i	i	i	i	i
C#CC[N+](C)(C)CCCCCCCCCC	i	i	i	i	i
O=C(Nc1ccc(F)cc1)c1oc2ccccc2c1NC(=O)C1CC1	i	i	i	i	i
O=[N+]([O-])c1ccc(SCCc2ccccn2)cc1	14*	i	i	i	i
COc1ccc(C2=NN(CC(=O)Nc3cc(C)ccc3C)C(=O)CC2)cc1	i	i	i	i	i
Brc1ccccc1OCCCCCN1CCOCC1	11*	i	i	i	i
Cc1ccc(C(=O)Nn2cnc3ccccc3c2=O)cc1C	i	i	i	i	i
Cc1ccccc1N(C(=O)c1snc(C(N)=O)c1N)C(C)C(=O)NC1CCCCC1 (stereo not drawn)	i	i	i	i	-6*
CCN(CC)S(=O)(=O)c1cc(NC(=O)CSc2nc3c(cc2C#N)C(=O)CC(C)(C)C3)ccc1C	i	i	i	i	i
NS(=O)(=O)c1ccc(CCNCc2ccccc2OCc2ccc(F)cc2)cc1	i	i	i	i	-6*
COc1ccc([N+](=O)[O-])cc1Nc1c2ccccc2nc2ccccc12	i	i	i	i	i
Cc1cccc(Cl)c1OCCCCn1ccnc1	i	77*	i	i	.
